Assay results published in ChEMBL document CHEMBL1140216, “Triazine compounds as antagonists at Bv8-prokineticin receptors” (J Med Chem, 2008).
One block for each compound: values may come before it.

Key:
Prokineticin receptor 2 [1] = molecular target: T1, Prokineticin receptor 2 (Homo sapiens, UniProt Q8NFJ6); test: Displacement of [I125]MIT from PKR2 expressed in CHO cell membrane; format: cell membranes
Prokineticin receptor 1 [2] = molecular target: T2, Prokineticin receptor 1 (Homo sapiens, UniProt Q8TCW9); test: Displacement of [I125]MIT from PKR1 expressed in CHO cell membrane; format: cell membranes
Prokineticin receptor 1 [3] = molecular target: T2, Prokineticin receptor 1; test: Antagonist activity at PKR1 expressed in CHO cell membrane assessed as reduction of Bv8-induced increase in intracellular calcium level at 100 uM; format: functional, cell-based; design: scale not given: the % may be the effect or the level left
In short: (§1)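 Intact CHO cells transfected with PKR1 or PKR2. Compound preincubated 4 min, then challenged with 1 nM Bv8, and fluorescence followed for 2 min. Intracellular Ca2+ was read as the 340/380 nm […] ratio, and the result was scored as the percentage of cells responding to Bv8.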

Prokineticin receptor 2 [4] = molecular target: T1, Prokineticin receptor 2; test: Antagonist activity at PKR2 expressed in CHO cell membrane assessed as reduction of Bv8-induced increase in intracellular calcium level at 1 mM; format: functional, cell-based; design: scale not given: the % may be the effect or the level left; in short: as §1
Prokineticin receptor 1 [5] = molecular target: T2, Prokineticin receptor 1; test: Antagonist activity at PKR1 expressed in CHO cell membrane assessed as reduction of Bv8-induced increase in intracellular calcium level at 10 uM; format: functional, cell-based; design: scale not given: the % may be the effect or the level left; in short: as §1
Prokineticin receptor 1 [6] = molecular target: T2, Prokineticin receptor 1; test: Antagonist activity at PKR1 expressed in CHO cell membrane assessed as reduction of Bv8-induced increase in intracellular calcium level at 1 mM; format: functional, cell-based; design: scale not given: the % may be the effect or the level left; in short: as §1
Prokineticin receptor 2 [7] = molecular target: T1, Prokineticin receptor 2; test: Antagonist activity at PKR2 expressed in CHO cell membrane assessed as reduction of Bv8-induced increase in intracellular calcium level at 10 uM; format: functional, cell-based; design: scale not given: the % may be the effect or the level left; in short: as §1
[8] = Selectivity for ratio of Ki for PKR2 to Ki for PKR1
Prokineticin receptor 1 [9] = molecular target: T2, Prokineticin receptor 1; test: Antagonist activity at PKR1 expressed in CHO cell membrane assessed as reduction of Bv8-induced increase in intracellular calcium level at 300 nM; format: functional, cell-based; design: scale not given: the % may be the effect or the level left; in short: as §1
Prokineticin receptor 1 [10] = molecular target: T2, Prokineticin receptor 1; test: Antagonist activity at PKR1 expressed in CHO cell membrane assessed as reduction of Bv8-induced increase in intracellular calcium level at 100 nM; format: functional, cell-based; design: scale not given: the % may be the effect or the level left; in short: as §1
Prokineticin receptor 2 [11] = molecular target: T1, Prokineticin receptor 2; test: Antagonist activity at PKR2 expressed in CHO cell membrane assessed as reduction of Bv8-induced increase in intracellular calcium level at 100 nM; format: functional, cell-based; design: scale not given: the % may be the effect or the level left; in short: as §1
Prokineticin receptor 2 [12] = molecular target: T1, Prokineticin receptor 2; test: Antagonist activity at PKR2 expressed in CHO cell membrane assessed as reduction of Bv8-induced increase in intracellular calcium level at 300 nM; format: functional, cell-based; design: scale not given: the % may be the effect or the level left; in short: as §1

T1 sequence (Q8NFJ6 whole entry): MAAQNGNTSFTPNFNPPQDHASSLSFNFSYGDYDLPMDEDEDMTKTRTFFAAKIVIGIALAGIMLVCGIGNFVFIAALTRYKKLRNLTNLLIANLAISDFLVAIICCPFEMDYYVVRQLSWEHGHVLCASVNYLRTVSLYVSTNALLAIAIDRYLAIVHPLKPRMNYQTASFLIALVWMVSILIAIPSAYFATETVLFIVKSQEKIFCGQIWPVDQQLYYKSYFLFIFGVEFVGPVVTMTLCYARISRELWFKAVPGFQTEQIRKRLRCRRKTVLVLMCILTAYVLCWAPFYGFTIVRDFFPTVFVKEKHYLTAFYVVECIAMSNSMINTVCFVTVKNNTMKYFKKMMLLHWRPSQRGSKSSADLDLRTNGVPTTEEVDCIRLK
T2 sequence (Q8TCW9 whole entry): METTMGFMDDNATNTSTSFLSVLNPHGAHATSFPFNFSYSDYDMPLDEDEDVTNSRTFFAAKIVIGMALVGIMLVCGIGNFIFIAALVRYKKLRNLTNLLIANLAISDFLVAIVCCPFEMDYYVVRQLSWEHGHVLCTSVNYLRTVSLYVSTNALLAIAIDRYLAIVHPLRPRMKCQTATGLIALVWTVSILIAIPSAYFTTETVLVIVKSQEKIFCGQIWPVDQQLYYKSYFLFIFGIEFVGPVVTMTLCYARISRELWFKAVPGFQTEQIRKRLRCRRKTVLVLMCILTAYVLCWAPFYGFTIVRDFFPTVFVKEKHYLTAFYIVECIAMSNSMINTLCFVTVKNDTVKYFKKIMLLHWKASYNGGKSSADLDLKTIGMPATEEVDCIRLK

Ki (Prokineticin receptor 2 [1]): 71.2 µM | Ki (Prokineticin receptor 1 [2]): 4720 nM
Structure (SMILES): CCc1ccc(Cn2c(=O)nc(NCCN=C3NCCN3)n(Cc3ccc(OC)cc3)c2=O)cc1

Activity (Prokineticin receptor 1 [3]): 91%
Structure (SMILES): CCc1ccc(Cn2c(=O)nc(NCCNC3=NCCN3)n(Cc3ccc(OC)cc3)c2=O)cc1

Activity (Prokineticin receptor 2 [4]): 2% | Ki (Prokineticin receptor 2 [1]): 23.4 µM | Activity (Prokineticin receptor 1 [5]): 90% | Activity (Prokineticin receptor 1 [6]): 0.3% | Ki (Prokineticin receptor 1 [2]): 440 nM | Activity (Prokineticin receptor 2 [7]): 89%
Structure (SMILES): CCc1ccc(Cn2c(=O)nc(NCCN)n(Cc3ccc(OC)cc3)c2=O)cc1

Ki (Prokineticin receptor 2 [1]): 1.61 µM | Ki (Prokineticin receptor 1 [2]): 22 nM | Ratio Ki [8]: 70 | Activity (Prokineticin receptor 1 [9]): 4% | Activity (Prokineticin receptor 1 [10]): 52% | Activity (Prokineticin receptor 2 [11]): 48% | Activity (Prokineticin receptor 2 [12]): 6%
Structure (SMILES): CCc1ccc(Cn2c(=O)nc(NCCNC(=N)N)n(Cc3ccc(OC)cc3)c2=O)cc1
